From ChEMBL document CHEMBL1155143, “Interaction of the GraRS two-component system with the VraFG ABC transporter to support vancomycin-intermediate resistance in Staphylococcus aureus” (2007)
In brackets after ≈: the same amount, converted by molar mass. Activity calls are given as the source filed them. The calls are words filed in the database; no cut-off is given here.

Legend:
Staphylococcus aureus [1] = test: Antimicrobial activity against wild type vancomycin-intermediate resistant Staphylococcus aureus Mu50 by microdilution assay; type: functional
Procedure, shortened: (§1)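 Standardized CLSI broth microdilution was run in CSMHB with 10^5 CFU/ml inoculum and scored at 48 h. Values are medians of at least three independent experiments. Daptomycin MICs for Mu50 strains were read by Etest per the supplied protocol instead of microdilution.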

Staphylococcus aureus [2] = test: Antimicrobial activity against vancomycin-intermediate resistant Staphylococcus aureus Mu50 graR mutant microdilution assay; type: functional; procedure, shortened: as §1
Staphylococcus aureus [3] = test: Antimicrobial activity against vancomycin-intermediate resistant Staphylococcus aureus Mu50 vraG mutant microdilution assay; type: functional; procedure, shortened: as §1
Staphylococcus aureus [4] = test: Antimicrobial activity against methicillin-resistant Staphylococcus aureus COL graR mutant assessed as hypersensitivity at 1 ug/ml; type: functional, organism-based
Procedure, shortened: (§2)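 Overnight CSMHB cultures (Mueller-Hinton broth with 25 μg/ml Ca2+ and 12.5 μg/ml Mg2+) were adjusted to A650 1.1 (~10^9 CFU/ml). They were diluted 200 μl per 7 ml CSMHB with or without 1 μg/ml vancomycin, and growth curves were plotted as A650 over time. Plasmid-carrying strains received 10 μg/ml chloramphenicol.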

Staphylococcus aureus [5] = test: Antimicrobial activity against methicillin-resistant Staphylococcus aureus COL assessed as hypersensitivity at 1 ug/ml; type: functional, organism-based; procedure, shortened: as §2
Staphylococcus aureus [6] = test: Antimicrobial activity against methicillin-resistant Staphylococcus aureus sacol1355 mutant assessed as hypersensitivity at 1 ug/ml; type: functional, organism-based; procedure, shortened: as §2
Staphylococcus aureus [7] = test: Antimicrobial activity against methicillin-resistant Staphylococcus aureus sacol2358 mutant assessed as hypersensitivity at 1 ug/ml; type: functional, organism-based; procedure, shortened: as §2
Staphylococcus aureus [8] = test: Antimicrobial activity against wild type methicillin-resistant Staphylococcus aureus COL expressing pEPSA5graRS1 plasmid by microdilution assay
Staphylococcus aureus [9] = test: Antimicrobial activity against wild type vancomycin-intermediate resistant Staphylococcus aureus Mu50 expressing pEPSA5 plasmid by microdilution assay
Staphylococcus aureus [10] = test: Antimicrobial activity against wild type vancomycin-intermediate resistant Staphylococcus aureus Mu50 expressing pEPSA5graRS1 plasmid by microdilution assay
Staphylococcus aureus [11] = test: Antimicrobial activity against wild type vancomycin-intermediate resistant Staphylococcus aureus Mu50 expressing pEPSA5graFG1 plasmid by microdilution assay
Staphylococcus aureus [12] = test: Antimicrobial activity against wild type vancomycin-intermediate resistant Staphylococcus aureus Mu50 expressing pEPSA5graRS2 plasmid by microdilution assay
Staphylococcus aureus [13] = test: Antimicrobial activity against vancomycin-intermediate resistant Staphylococcus aureus Mu50 vraG mutant expressing pEPSA5graRS1 plasmid by microdilution assay
Staphylococcus aureus [14] = test: Antimicrobial activity against methicillin-resistant Staphylococcus aureus sacol2646 mutant assessed as hypersensitivity at 1 ug/ml; type: functional, organism-based; procedure, shortened: as §2
Staphylococcus aureus [15] = test: Antimicrobial activity against wild type methicillin-resistant Staphylococcus aureus COL by microdilution assay; type: functional, organism-based; procedure, shortened: as §1
Staphylococcus aureus [16] = test: Antimicrobial activity against methicillin-resistant Staphylococcus aureus COL graR mutant by microdilution assay; type: functional, organism-based; procedure, shortened: as §1
Staphylococcus aureus [17] = test: Antimicrobial activity against methicillin-resistant Staphylococcus aureus COL graS mutant by microdilution assay; type: functional, organism-based; procedure, shortened: as §1
Staphylococcus aureus [18] = test: Antimicrobial activity against methicillin-resistant Staphylococcus aureus COL vraG mutant by microdilution assay; type: functional, organism-based; procedure, shortened: as §1
Staphylococcus aureus [19] = test: Antimicrobial activity against wild type methicillin-resistant Staphylococcus aureus COL expressing pEPSA5 plasmid by microdilution assay; type: functional, organism-based
Procedure, shortened: (§3)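 CLSI broth microdilution was run in CSMHB with 10^5 CFU/ml for strains carrying pEPSA5-based plasmids. Chloramphenicol 10 μg/ml maintained the plasmid, and growth was scored at 72 h. Media were used with or without 0.5% xylose or glucose. MIC is the median over all conditions from three independent experiments.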

Staphylococcus aureus [20] = test: Antimicrobial activity against wild type methicillin-resistant Staphylococcus aureus COL expressing pEPSA5graRS2 plasmid by microdilution assay; type: functional, organism-based; procedure, shortened: as §3
Staphylococcus aureus [21] = test: Antimicrobial activity against wild type methicillin-resistant Staphylococcus aureus COL expressing pEPSA5vraFG2 plasmid by microdilution assay; type: functional, organism-based; procedure, shortened: as §3
Staphylococcus aureus [22] = test: Antimicrobial activity against wild type methicillin-resistant Staphylococcus aureus COL expressing pEPSA5vraFG1 plasmid by microdilution assay; type: functional, organism-based; procedure, shortened: as §3
Staphylococcus aureus [23] = test: Antimicrobial activity against wild type methicillin-susceptible Staphylococcus aureus RN6390 by microdilution assay; type: functional, organism-based; procedure, shortened: as §1
Staphylococcus aureus [24] = test: Antimicrobial activity against methicillin-susceptible Staphylococcus aureus RN6390 graR by microdilution assay; type: functional, organism-based; procedure, shortened: as §1
Staphylococcus aureus [25] = test: Antimicrobial activity against methicillin-susceptible Staphylococcus aureus RN6390 vraG by microdilution assay; type: functional, organism-based; procedure, shortened: as §1
Staphylococcus aureus [26] = test: Antimicrobial activity against methicillin-susceptible Staphylococcus aureus RN6390 graS by microdilution assay; type: functional, organism-based; procedure, shortened: as §1
Staphylococcus aureus [27] = conditions: COL

| Compound | MIC (Staphylococcus aureus [1]) [µg/mL] | MIC (Staphylococcus aureus [2]) [µg/mL] | MIC (Staphylococcus aureus [3]) [µg/mL] | further results |
| --- | --- | --- | --- | --- |
| O=C(N[C@H](CO)[C@H](O)c1ccc([N+](=O)[O-])cc1)C(Cl)Cl [CHLORAMPHENICOL] | 8 (≈ 24.8 µM) | 8 (≈ 24.8 µM) | 8 (≈ 24.8 µM) |  |
| N[C@@H]1CONC1=O [CYCLOSERINE] | 128 (≈ 1250 µM) | 64 (≈ 627 µM) | 64 (≈ 627 µM) |  |
| C[C@@H]1O[C@@H]1P(=O)(O)O [FOSFOMYCIN] | 1020 (≈ 7420 µM) | 1020 (≈ 7420 µM) | 1020 (≈ 7420 µM) |  |
| CN[C@H](CC(C)C)C(=O)N[C@H]1C(=O)N[C@@H](CC(N)=O)C(=O)N[C@H]2C(=O)N[C@H]3C(=O)N[C@H](C(=O)N[C@H](C(=O)O)c4cc(O)cc(O)c4-c4cc3ccc4O)[C@H](O)c3ccc(c(Cl)c3)Oc3cc2cc(c3O[C@@H]2O[C@H](CO)[C@@H](O)[C@H](O)[C@H]2O[C@H]2C[C@](C)(N)[C@H](O)[C@H](C)O2)Oc2ccc(cc2Cl)[C@H]1O [VANCOMYCIN] | 8 (≈ 5.52 µM) |  |  | Activity (Staphylococcus aureus [4]): Active; Activity (Staphylococcus aureus [5]): inactive; Activity (Staphylococcus aureus [6]): inactive; Activity (Staphylococcus aureus [7]): inactive; MIC (Staphylococcus aureus [8]): 8 µg/mL (≈ 5.52 µM); MIC (Staphylococcus aureus [9]): 8 µg/mL (≈ 5.52 µM); MIC (Staphylococcus aureus [10]): 8 µg/mL (≈ 5.52 µM); MIC (Staphylococcus aureus [11]): 8 µg/mL (≈ 5.52 µM); MIC (Staphylococcus aureus [12]): 8 µg/mL (≈ 5.52 µM); MIC (Staphylococcus aureus [13]): 8 µg/mL (≈ 5.52 µM); Activity (Staphylococcus aureus [14]): inactive |
| CC[C@H](C)[C@@H]1NC(=O)[C@H](CO)NC(=O)[C@@H]2CCCN2C(=O)[C@H](C)NC(=O)CNC(=O)[C@H](CC(C)C)NC(=O)[C@H](CCCCN)N[C@H](CCCCN)NC(=O)[C@H](CCSC)NC(=O)[C@H](CCCNC(=N)N)NC(=O)[C@H](Cc2c[nH]c3ccccc23)NC(=O)[C@H](CCC(N)=O)NC(=O)[C@H](Cc2c[nH]c3ccccc23)NC(=O)[C@H](CCCNC(=N)N)NC(=O)[C@H](CCCNC(=N)N)NC(=O)[C@@H](NC(=O)[C@H](CCCCN)NC(=O)[C@@H](N)Cc2ccccc2)CSSC[C@@H](C(=O)N[C@H](C(=O)N[C@@H](CCCNC(=N)N)C(=O)N[C@@H](C)C(=O)N[C@@H](Cc2ccccc2)C(=O)O)C(C)C)NC(=O)[C@H]([C@@H](C)O)NC1=O [LACTOFERRICIN] | ≥ 512 | ≥ 512 | ≥ 512 |  |
| C/C(=C\C(=O)OCCCCCCCCC(=O)O)C[C@@H]1OC[C@H](C[C@@H]2O[C@H]2[C@@H](C)[C@H](C)O)[C@@H](O)[C@H]1O [MUPIROCIN] | 0.25 (≈ 0.499 µM) | 0.25 (≈ 0.499 µM) | 0.25 (≈ 0.499 µM) |  |
| COc1cc(Cc2cnc(N)nc2N)cc(OC)c1OC [TRIMETHOPRIM] | 4 (≈ 13.8 µM) | 2 (≈ 6.89 µM) | 4 (≈ 13.8 µM) |  |
| CC[C@H]1OC(=O)[C@H](C)[C@@H](O[C@H]2C[C@@](C)(OC)[C@@H](O)[C@H](C)O2)[C@H](C)[C@@H](O[C@@H]2O[C@H](C)C[C@H](N(C)C)[C@H]2O)[C@](C)(O)C[C@@H](C)C(=O)[C@H](C)[C@@H](O)[C@]1(C)O [ERYTHROMYCIN] | ≥ 2050 | 1020 (≈ 1400 µM) | ≥ 2050 |  |
| O=C(O)c1cn(C2CC2)c2cc(N3CCNCC3)c(F)cc2c1=O [CIPROFLOXACIN] | 32 (≈ 96.6 µM) | 64 (≈ 193 µM) | 64 (≈ 193 µM) |  |
| CO[C@@H]1[C@@H](OC(N)=O)[C@@H](O)[C@H](Oc2ccc3c(O)c(NC(=O)c4ccc(O)c(CC=C(C)C)c4)c(=O)oc3c2C)OC1(C)C [NOVOBIOCIN] | 0.125 (≈ 0.204 µM) | 0.25 (≈ 0.408 µM) | 0.125 (≈ 0.204 µM) |  |
| CCCCCCCCCC(=O)N[C@@H](Cc1c[nH]c2ccccc12)C(=O)N[C@H](CC(N)=O)C(=O)N[C@@H](CC(=O)O)C(=O)N[C@@H]1C(=O)NCC(=O)N[C@@H](CCCN)C(=O)N[C@@H](CC(=O)O)C(=O)N[C@H](C)C(=O)N[C@@H](CC(=O)O)C(=O)NCC(=O)N[C@H](CO)C(=O)N[C@@H]([C@H](C)CC(=O)O)C(=O)N[C@@H](CC(=O)c2ccccc2N)C(=O)O[C@@H]1C | 2 (≈ 1.23 µM) | 1 (≈ 0.617 µM) | 2 (≈ 1.23 µM) |  |
| CN(C)[C@@H]1C(O)=C(C(N)=O)C(=O)[C@@]2(O)C(O)=C3C(=O)c4c(O)cccc4[C@@](C)(O)[C@H]3C[C@@H]12 [TETRACYCLINE] | 64 (≈ 144 µM) | 128 (≈ 288 µM) | 64 (≈ 144 µM) |  |
| CO[C@H]1/C=C/O[C@@]2(C)Oc3c(C)c(O)c4c(O)c(c(/C=N/N5CCN(C)CC5)c(O)c4c3C2=O)NC(=O)/C(C)=C\C=C\[C@H](C)[C@H](O)[C@@H](C)[C@@H](O)[C@@H](C)[C@H](OC(C)=O)[C@@H]1C [RIFAMPIN] | 1020 (≈ 1240 µM) | 1020 (≈ 1240 µM) | 1020 (≈ 1240 µM) |  |
| NC[C@H]1O[C@H](O[C@H]2[C@H](O)[C@@H](O[C@H]3O[C@H](CO)[C@@H](O)[C@H](N)[C@H]3O)[C@H](N)C[C@@H]2N)[C@H](N)C[C@@H]1O [TOBRAMYCIN] | ≥ 2050 | ≥ 2050 | ≥ 2050 |  |
| POLYMYXIN B | 128 | 16 | 16 | MIC (Staphylococcus aureus [15]): 64 µg/mL; MIC (Staphylococcus aureus [16]): 8 µg/mL; MIC (Staphylococcus aureus [17]): 8 µg/mL; MIC (Staphylococcus aureus [18]): 8 µg/mL; MIC (Staphylococcus aureus [19]): 64 µg/mL; MIC (Staphylococcus aureus [20]): 64 µg/mL; MIC (Staphylococcus aureus [21]): 64 µg/mL; MIC (Staphylococcus aureus [22]): 64 µg/mL; MIC (Staphylococcus aureus [23]): 32 µg/mL; MIC (Staphylococcus aureus [24]): 4 µg/mL; MIC (Staphylococcus aureus [25]): 4 µg/mL; MIC (Staphylococcus aureus [26]): 4 µg/mL; MIC (Staphylococcus aureus [27]): 128 µg/mL |
| Cc1onc(-c2ccccc2)c1C(=O)N[C@@H]1C(=O)N2[C@@H]1SC(C)(C)[C@@H]2C(=O)O [OXACILLIN] | 512 (≈ 1280 µM) | 256 (≈ 638 µM) | 1020 (≈ 2550 µM) |  |
